The record followed here is ChEMBL document CHEMBL4014307, “Diindolylmethane Derivatives: Potent Agonists of the Immunostimulatory Orphan G Protein-Coupled Receptor GPR84” (J Med Chem, 2017).

A short description of data set [1]: Stability of the compound in pH 1.2 artificial gastric fluid containing HCl, NaCl and pepsin assessed as parent compound remaining at 100 uM after 1 hr by HPLC-MS analysis. In outline:
(§1)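 Stock (2.5 mM in methanol/acetonitrile 1:1) diluted to 100 µM final in water, 0.01 % aqueous ammonia (pH 9), 1 mM NaOH (pH 11), or artificial gastric acid (pepsin, NaCl, HCl; pH 1.2). Incubated at 37 °C up to 24 h, sampled at intervals. Analysed by LC-ESI-MS on C18 at 25 °C with water/2 mM ammonium acetate–acetonitrile gradient.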

Data set [2] in a line: Stability of the compound in 1 mM sodium hydroxide solution at 100 uM at pH 11 up to 24 hrs by HPLC-MS analysis. Format: physicochemical. Particulars: buffer, pH 11, 24 h. In outline: as §1
For data set [3], the target named is Free fatty acid receptor 1 (Homo sapiens, UniProt O14842). Briefly: Agonist activity at Gq protein coupled human FFAR1 expressed in human 1321N1 cells assessed as induction of intracellular calcium level at 10 uM measured at 1.2 secs time interval by Fluo-4-AM dye based fluorescence assay. The format is functional, cell-based. In outline: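 1321N1 astrocytoma cells retrovirally expressing human FFAR1, 50,000 per well, loaded 60 min at rt in dark with 3 µM Fluo-4-AM and 0.06 % Pluronic F-127 in HBSS. Compounds at 10 µM final; antagonist mode uses 30 min preincubation before TUG-424 (final 1 µM). Fluorescence at 520 nm (excitation 485 nm), 90 reads at 1.2 s intervals. Normalized to TUG-424 at 10 µM (agonist) or 1 µM (antagonist).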
(In general: Calcium assays in cells follow changes in intracellular calcium, usually with a dye or a luminescent sensor.)

Data set [4] addresses T1, Free fatty acid receptor 4 (Homo sapiens) (UniProt Q5NUL3).
T1 sequence (whole entry): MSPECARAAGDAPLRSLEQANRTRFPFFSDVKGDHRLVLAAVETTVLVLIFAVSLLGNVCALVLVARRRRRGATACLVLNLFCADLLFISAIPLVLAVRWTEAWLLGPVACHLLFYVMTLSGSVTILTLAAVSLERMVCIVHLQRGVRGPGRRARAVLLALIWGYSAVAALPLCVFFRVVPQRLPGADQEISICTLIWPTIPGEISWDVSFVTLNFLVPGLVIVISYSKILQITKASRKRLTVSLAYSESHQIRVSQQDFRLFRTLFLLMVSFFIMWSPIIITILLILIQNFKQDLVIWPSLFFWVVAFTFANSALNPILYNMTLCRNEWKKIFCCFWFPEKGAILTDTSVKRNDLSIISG
The experiment in a line: Agonist activity at human FFAR4 expressed in CHO cells assessed as beta-arrestin recruitment at 10 uM after 90 mins by beta-galactosidase complementation assay. Format: cell-based. In outline:
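Human FFAR4 in CHO β-galactosidase complementation cells, 30,000 per well, serum-free F12 ~4 h before assay; final DMSO 1 %, compounds 10 µM. Agonist mode: 90 min with agonist, then detection 60 min rt dark; luminescence. 3–4 experiments in duplicate.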
In general terms: Recruitment of arrestin is a read-out of receptor activation apart from second messengers.

Data set [5] can be described thus: Stability of the compound in pH 1.2 artificial gastric fluid containing HCl, NaCl and pepsin assessed as parent compound remaining at 100 uM after 4 hrs by HPLC-MS analysis. The gist of the method: as §1
Data set [6] deals with G-protein coupled receptor 35 (Homo sapiens) (UniProt Q9HC97). The experiment in a line: Agonist activity at human GPR35 at 10 uM.
In data set [7] the target is T2, G-protein coupled receptor 84 (Homo sapiens, UniProt Q9NQS5). Briefly: Agonist activity at human GPR84 expressed in CHO cells assessed as beta-arrestin recruitment at 10 uM after 90 mins by beta-galactosidase complementation assay relative to embelin. The format is cell-based. In outline:
(§2)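 CHO cells co-expressing human GPR84–β-galactosidase fragment and β-arrestin–complementary fragment, 20,000 per well. Compounds in DMSO (final ≤1 %) added for 90 min, then detection reagent for 60 min at rt; luminescence read. Three to five independent experiments in duplicate.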

Data set [8] is described as follows: Stability of the compound in 0.01% ammonia solution at 100 uM at pH 9 up to 24 hrs by HPLC-MS analysis. The format is physicochemical. The settings on record: buffer, pH 9, 24 h. In outline: as §1
In data set [9] the target is T3, Aryl hydrocarbon receptor (Homo sapiens, UniProt P35869).
T3 sequence (P35869 whole entry): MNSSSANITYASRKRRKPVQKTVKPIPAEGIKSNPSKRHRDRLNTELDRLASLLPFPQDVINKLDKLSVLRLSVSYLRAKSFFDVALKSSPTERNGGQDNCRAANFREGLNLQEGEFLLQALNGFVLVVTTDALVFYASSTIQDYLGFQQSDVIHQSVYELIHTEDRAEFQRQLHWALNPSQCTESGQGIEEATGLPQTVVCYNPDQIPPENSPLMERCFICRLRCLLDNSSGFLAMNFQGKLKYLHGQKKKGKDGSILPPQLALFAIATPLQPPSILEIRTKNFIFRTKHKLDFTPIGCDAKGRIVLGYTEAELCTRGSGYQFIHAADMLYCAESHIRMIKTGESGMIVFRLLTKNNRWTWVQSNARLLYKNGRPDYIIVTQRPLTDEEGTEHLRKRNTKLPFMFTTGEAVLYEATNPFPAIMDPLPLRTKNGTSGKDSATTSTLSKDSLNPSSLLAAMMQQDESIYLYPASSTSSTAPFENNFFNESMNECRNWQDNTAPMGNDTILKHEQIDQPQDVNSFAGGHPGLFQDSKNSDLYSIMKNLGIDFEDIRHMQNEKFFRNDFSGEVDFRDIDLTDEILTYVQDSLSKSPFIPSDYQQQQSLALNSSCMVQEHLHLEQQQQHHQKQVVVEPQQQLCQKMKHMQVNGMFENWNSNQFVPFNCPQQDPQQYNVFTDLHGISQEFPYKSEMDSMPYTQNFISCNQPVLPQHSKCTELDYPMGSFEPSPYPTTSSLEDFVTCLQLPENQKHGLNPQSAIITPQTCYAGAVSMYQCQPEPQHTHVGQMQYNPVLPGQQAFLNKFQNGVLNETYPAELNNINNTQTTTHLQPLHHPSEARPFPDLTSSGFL
Briefly: Activation of AhR in human HepG2 cells assessed as induction of CYP1A1 mRNA expression after 18 hrs by RT-PCR method. The format is ADME, cell-based. In outline: (§3)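 HepG2 cells (3x10^5 cells/ml) stimulated 18 h with 5 µM or 20 µM test compound or left untreated; 3-methylcholanthrene (10 µM) as positive control. RNA extracted for read-out; three independent experiments.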

Data set [10] addresses T2, G-protein coupled receptor 84. Briefly: Agonist activity at Gi coupled human GPR84 expressed in CHO cells assessed as inhibition of forskolin-induced cAMP accumulation at 10 uM after 15 mins in presence of [3H]-cAMP by radiometric assay relative to decanoic acid. Format: functional, cell-based. In outline:
(§4)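 Forskolin (10 µM) added with or without test compound for 15 min. Cells lysed in hot (90 °C) EDTA/Triton X-100 solution. cAMP measured radiometrically with bovine adrenal binding protein and [³H]cAMP, expressed as % of forskolin-alone response.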

The nature of data set [11]: Stability of the compound in water at 100 uM up to 24 hrs by HPLC-MS analysis. Particulars: buffer. The format is physicochemical. In outline: as §1
Data set [12] deals with T2, G-protein coupled receptor 84. Briefly: Agonist activity at Gi coupled human GPR84 expressed in CHO cells assessed as inhibition of forskolin-induced cAMP accumulation after 15 mins in presence of [3H]-cAMP by radiometric assay. The format is functional, cell-based. The gist of the method:
as §4
(In general: cAMP levels reflect the balance of adenylyl cyclase and phosphodiesterase activity.)

The subject of the next data set is CHO. The experiment in a line: Effect on forskolin-induced cAMP accumulation in CHO cells preincubated for 5 mins followed by forskolin addition measured after 15 mins in presence of [3H]-cAMP by radiometric assay. Format: ADME, cell-based, Cricetulus griseus. The settings on record: chinese hamster, 0.25 h. In outline: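 CHO cells stably expressing human GPR84, or the parent non-transfected CHO line, incubated in HBSS (pH 7.4) at 37 °C with RO-20-1724 (final 40 µM). Forskolin (10 µM) added with or without test compound for 15 min. Cells lysed in hot (90 °C) EDTA/Triton X-100 solution. cAMP measured radiometrically with bovine adrenal binding protein and [³H]cAMP, expressed as % of forskolin-alone response.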

Data set [13] is described as follows: Stability of the compound in pH 1.2 artificial gastric fluid containing HCl, NaCl and pepsin assessed as parent compound remaining at 100 uM after 2 hrs by HPLC-MS analysis. The gist of the method: as §1
The target of data set [14] is T1, Free fatty acid receptor 4 (Homo sapiens). Briefly: Antagonist activity at human FFAR4 expressed in CHO cells assessed as inhibition of TUG-89-induced beta-arrestin recruitment at 10 uM preincubated for 30 mins followed by TUG-89 addition measured after 90 mins by beta-galactosidase complementation assay. Format: cell-based.
Data set [15] deals with T3, Aryl hydrocarbon receptor. Briefly: Activation of AhR in human HepG2 cells assessed as induction of CYP1A1 mRNA expression at 5 to 20 uM after 18 hrs by RT-PCR method. Format: ADME, cell-based. The gist of the method:
as §3

Data set [16] concerns the target T2, G-protein coupled receptor 84. The experiment in a line: Ratio of EC50 for human GPR84 expressed in CHO cells assessed as beta-arrestin recruitment to EC50 for Gi coupled human GPR84 expressed in CHO cells assessed as inhibition of forskolin-induced cAMP accumulation. Format: functional, cell-based.
The target of data set [17] is T3, Aryl hydrocarbon receptor. Briefly: Activation of AhR in human HepG2 cells assessed as induction of CYP1A1 mRNA expression at 20 uM after 18 hrs by RT-PCR method. Format: ADME, cell-based. In outline: as §3
The target in data set [18] is T2, G-protein coupled receptor 84. Briefly: Agonist activity at human GPR84 expressed in CHO cells assessed as beta-arrestin recruitment after 90 mins by beta-galactosidase complementation assay. Format: cell-based. The gist of the method: as §2
Data set [19] shares this target. The experiment in a line: Agonist activity at Gi coupled human GPR84 expressed in CHO cells assessed as inhibition of forskolin-induced cAMP accumulation up to 100 uM preincubated for 5 mins followed by forskolin addition measured after 15 mins in presence of [3H]-cAMP by radiometric assay. Format: functional, cell-based. The gist of the method:
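Concentration-response in CHO-hGPR84 cells. Compound preincubated 5 min, then forskolin 10 µM added for a further 15 min. Maximal forskolin-induced cAMP without agonist set as 100 %. […] Mean ± SEM of 3 independent experiments in duplicate.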

The target of data set [20] is T3, Aryl hydrocarbon receptor. Briefly: Activation of AhR in human HepG2 cells assessed as induction of CYP1A1 mRNA expression at 10 uM after 18 hrs by RT-PCR method. The format is ADME, cell-based. In outline:
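HepG2 cells seeded at 3x10^5 cells/ml were exposed to compound for 18 h alongside untreated cells and a 3-methylcholanthrene (10 µM) positive control. Total RNA was then extracted for transcript measurement. Three independent experiments were run.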

Calls of active or inactive are those of the source. Unless noted, no cut-off for these calls is given here.

G-protein coupled receptor 35 (Homo sapiens), sequence (Q9HC97 whole entry): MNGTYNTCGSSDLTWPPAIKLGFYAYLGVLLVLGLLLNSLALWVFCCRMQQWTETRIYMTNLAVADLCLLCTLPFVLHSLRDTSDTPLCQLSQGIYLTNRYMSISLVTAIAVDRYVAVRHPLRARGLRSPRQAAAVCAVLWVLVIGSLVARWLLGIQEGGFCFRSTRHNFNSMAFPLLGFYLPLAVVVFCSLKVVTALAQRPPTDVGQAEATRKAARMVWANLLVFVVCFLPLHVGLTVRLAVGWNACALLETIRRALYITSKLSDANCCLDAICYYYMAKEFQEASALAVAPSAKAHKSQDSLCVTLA
Free fatty acid receptor 1, sequence (O14842 whole entry): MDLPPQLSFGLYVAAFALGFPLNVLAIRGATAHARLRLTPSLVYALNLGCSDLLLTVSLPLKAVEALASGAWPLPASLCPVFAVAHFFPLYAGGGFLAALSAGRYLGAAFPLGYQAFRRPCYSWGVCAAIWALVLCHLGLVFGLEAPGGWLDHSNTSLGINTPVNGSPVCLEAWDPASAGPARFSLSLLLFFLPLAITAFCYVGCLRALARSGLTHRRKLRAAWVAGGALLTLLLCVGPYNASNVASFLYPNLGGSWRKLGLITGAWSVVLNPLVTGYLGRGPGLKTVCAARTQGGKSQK
T2 sequence (Q9NQS5 whole entry, the tested form may be a part): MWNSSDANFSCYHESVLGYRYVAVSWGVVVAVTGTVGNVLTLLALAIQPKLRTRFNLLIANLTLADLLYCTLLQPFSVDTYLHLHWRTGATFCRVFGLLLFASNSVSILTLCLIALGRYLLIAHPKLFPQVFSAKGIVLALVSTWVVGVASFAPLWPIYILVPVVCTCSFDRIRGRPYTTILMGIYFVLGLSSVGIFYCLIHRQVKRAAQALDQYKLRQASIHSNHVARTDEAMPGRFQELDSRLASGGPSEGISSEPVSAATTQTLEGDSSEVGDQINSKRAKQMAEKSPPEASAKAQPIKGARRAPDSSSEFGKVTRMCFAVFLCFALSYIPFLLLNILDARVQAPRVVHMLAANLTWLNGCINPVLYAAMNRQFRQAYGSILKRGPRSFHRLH

As for `c1ccc2c(Cc3c[nH]c4ccccc34)c[nH]c2c1` [ARUNDINE], the Stability was 63% in data set [1]; “Stable” in data set [2]; 35% in data set [5]; “Stable” in [8]; “Stable” in [11]; 49% in data set [13]. For the same compound, the result in data set [3], in data set [4] and in [6] was inactive. The maximal response (Emax) in data set [7] stood at 60%; in [10], 125%. Besides, the Activity entry was “Dose-dependent effect” in [9] and “Non-Toxic” with CHO. The fold change (FC) in [10] stood at 29. Moreover, in data set [12], the inhibition entry was “Dose-dependent effect”. The inhibition entry in [14] is “inactive”.

With `Fc1cc(F)c2[nH]cc(Cc3c[nH]c4c(F)cc(F)cc34)c2c1`, the outcome in [3], in data set [4] and in data set [6] was inactive. Moreover, the Emax in data set [7] is 385%; in data set [10], 131%. For the same compound, the inhibition entry in [12] is “Dose-dependent effect”. The Activity entry with CHO was “Non-Toxic”; in data set [15] it was “Not Active”. In data set [14], the inhibition result was “inactive”.

As for `Fc1ccc2[nH]cc(Cc3c[nH]c4ccc(F)cc34)c2c1`, the Stability result in data set [2] was “Stable”; in data set [5] it was 57%; in data set [8], “Stable”; in data set [11] it was “Stable”. Moreover, the Ratio EC50 in data set [16] came out at 54. The outcome in data set [3], in data set [4] and in data set [6] was inactive. Further, the values for the Activity entry (in data set [17]; in the data set on CHO) were “Not Active” and “Non-Toxic”, respectively. Moreover, the results for the Emax in data set [7] and in [10] were 125% and 117%, respectively. The 50% effective concentration (EC50) in [18] is 4330 nM; in [12], 80 nM. In [12], the inhibition entry is “Dose-dependent effect”. Moreover, in [14], the inhibition result was “inactive”.

For `Cc1ccc2cc3c(ccc4ccccc43)c3c2c1CC3` [3-METHYLCHOLANTHRENE], the inhibition entry in data set [19] is “inactive”. In addition, the result in data set [20] was Active.

As a reminder, the Emax is the maximal effect, on the per cent scale that the assay sets. One may read the EC50 as the concentration at which the effect is half-maximal.
